# Data published in ChEMBL document CHEMBL1146030, “Identification of thieno[3,2-b]pyrroles as allosteric inhibitors of hepatitis C virus NS5B polymerase” (Bioorg Med Chem Lett, 2006).
# Active and inactive are the calls of the source. The calls are words filed in the database; no cut-off is given here.
# What was measured:
# [1] = target: RNA-directed RNA polymerase (Hepacivirus hominis, UniProt O39930); assay: Inhibition of HCV BK NS5B deltaC55 RNA dependent RNA polymerase; set-up: species or system Hepatitis C virus (isolate BK)
# Procedure, shortened: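 Purified NS5B ΔC55 enzyme from HCV genotype BK strain, assayed with heterogeneous template RNA; IC50 determined with a modified literature protocol.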
# Hepatitis C virus [2] = assay: Inhibition of HCV RNA replication in Huh7 cells in presence of 10% fetal calf serum; assay type: functional, organism-based, Hepacivirus hominis; conditions: Huh-7
# [3] = Partition coefficient, log D at pH 7.4; conditions: octanol/water
# Hepatitis C virus [4] = assay: Inhibition of HCV RNA replication in Huh7 cells up to 100 uM; assay type: functional, organism-based; conditions: Hepacivirus hominis; Huh-7
# Chain of RNA-directed RNA polymerase (O39930 whole entry): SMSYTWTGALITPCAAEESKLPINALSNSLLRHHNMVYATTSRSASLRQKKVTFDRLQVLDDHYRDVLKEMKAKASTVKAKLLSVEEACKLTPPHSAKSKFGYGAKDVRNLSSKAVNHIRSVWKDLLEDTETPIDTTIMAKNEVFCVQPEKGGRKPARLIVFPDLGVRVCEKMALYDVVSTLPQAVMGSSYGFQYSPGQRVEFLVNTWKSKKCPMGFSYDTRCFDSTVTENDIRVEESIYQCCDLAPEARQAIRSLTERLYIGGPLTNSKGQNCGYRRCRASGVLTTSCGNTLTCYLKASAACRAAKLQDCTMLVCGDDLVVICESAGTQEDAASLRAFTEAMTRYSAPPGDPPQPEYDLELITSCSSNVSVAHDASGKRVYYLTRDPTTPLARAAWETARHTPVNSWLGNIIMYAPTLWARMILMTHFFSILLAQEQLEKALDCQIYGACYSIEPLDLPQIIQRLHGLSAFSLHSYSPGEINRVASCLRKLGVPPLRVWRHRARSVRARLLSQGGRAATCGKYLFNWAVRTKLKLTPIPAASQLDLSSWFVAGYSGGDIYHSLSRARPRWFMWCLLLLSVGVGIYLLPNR
Structure (SMILES),IC50 [1],EC50 (Hepatitis C virus [2]),logD [3],Activity (Hepatitis C virus [4])
O=C(O)c1ccc2c(C3CCCCC3)c(-c3ccccc3)n(CC(=O)N3CCOCC3)c2c1,–,0.8 µM,–,–
CN(C)C(=O)Cn1c(-c2ccccc2)c(C2CCCCC2)c2ncc(C(=O)O)cc21,2.2 µM,> 50 µM,0.8,–
COc1ccc(-c2nc(/C=C/C(=O)O)cn2C2CCCCC2)cc1,77.3 µM,–,–,inactive
O=C(O)c1cc2c(nc(-c3ccccc3)n2C2CCCCC2)s1,13.8 µM,–,–,inactive
O=C(O)c1cc2nc(-c3ccccc3)n(C3CCCCC3)c2[nH]1,> 50 µM,–,–,inactive
O=C(O)c1c[nH]c2c(C3CCCCC3)c(-c3ccccc3)nc-2c1,1.9 µM,48.2 µM,2.5,–
O=C(O)c1ccc2c(C3CCCCC3)c(-c3ccccc3)[nH]c2c1,–,6.7 µM,–,–
O=C(O)c1ccc2nc(-c3ccccc3)c(C3CCCCC3)cc2c1,4.8 µM,–,–,inactive
CN(C)C(=O)Cn1c(-c2ccccc2)c(C2CCCCC2)c2ccc(C(=O)O)nc21,0.32 µM,9.8 µM,1.1,–
O=C(O)c1ccc2cc(C3CCCCC3)c(-c3ccccc3)nc2c1,> 50 µM,–,–,inactive
COc1ccc(-c2nc3cc(C(=O)O)ccc3n2C2CCCCC2)cc1,11.2 µM,> 50 µM,–,–
O=C(O)c1ccc2c(c1)nc(-c1ccccc1)n2C1CCCCC1,6.5 µM,> 50 µM,–,–
O=C(O)c1cc2nc(-c3ccccc3)n(C3CCCCC3)c2s1,17.2 µM,–,–,inactive

# The next lines start with results.
IC50 [1],EC50 (Hepatitis C virus [2]),logD [3],Structure (SMILES),Activity (Hepatitis C virus [4])
0.058 µM,2.9 µM,–,CN(C)C(=O)Cn1c(-c2ccccc2)c(C2CCCCC2)c2sc(C(=O)O)cc21,–
0.12 µM,19.5 µM,–,O=C(O)c1cc2c(C3CCCCC3)c(-c3ccccc3)[nH]c2s1,–
0.094 µM,–,–,O=C(O)c1ccc2c(C3CCCCC3)c(-c3ccccc3)cn2c1,inactive
0.23 µM,9.5 µM,–,CN(C)C(=O)Cn1c(-c2ccccc2)c(C2CCCCC2)c2cc(C(=O)O)sc21,–
0.15 µM,16.8 µM,3.3,O=C(O)c1ccc2c(C3CCCCC3)c(-c3ccccc3)[nH]c2n1,–
0.066 µM,11.2 µM,3.4,O=C(O)c1cc2[nH]c(-c3ccccc3)c(C3CCCCC3)c2s1,–
